# Source: ChEMBL document CHEMBL3271980, “Synthesis and some pharmacological properties of oxytocin analogues having L-thiazolidine-4-carboxylic acid in position 7” (1976)
# Assays:
# Assay type in all cases: functional
# [1] = species: Rattus norvegicus; assay: Effect on rat uterus activity relative to bradykinin
# [2] = species: Rattus norvegicus; assay: Effect on rat blood pressure relative to bradykinin
# [3] = test system: Gallus gallus; assay: Induction of vasodepressor activity in conscious chicken
# In short: (§1)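 Purified analogues assayed for oxytocic, avian vasodepressor and rat pressor activity. Potency was measured against the U.S.P. posterior pituitary reference standard using a four-point assay design.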
# [4] = Induction of oxytocic activity in rat uterus; in short: as §1
# [5] = species: Rattus norvegicus; assay: Effect on pressor activity in rat; in short: as §1
Compound,Activity [1],Activity [2],Activity [3],Activity [4],Activity [5]
N=C(N)NCCC[C@H](NC(=O)[C@H](Cc1ccccc1)NC(=O)[C@@H]1CCCN1C(=O)[C@H](CO)NC(=O)[C@H](Cc1ccccc1)NC(=O)CNC(=O)[C@@H]1CSCN1C(=O)[C@@H]1CCCN1C(=O)[C@@H](N)CCCNC(=N)N)C(=O)O,46%,26%,,,
CC[C@H](C)[C@@H]1NC(=O)[C@H](Cc2ccc(O)cc2)NC(=O)[C@@H](N)CSSC[C@@H](C(=O)N2CSC[C@H]2C(=O)N[C@@H](CC(C)C)C(=O)NCC(N)=O)NC(=O)[C@H](CC(N)=O)NC(=O)[C@H](CCC(N)=O)NC1=O,,,720 U/mg,1180 U/mg,3.46 U/mg
CC[C@H](C)[C@@H]1NC(=O)[C@H](Cc2ccc(O)cc2)NC(=O)CCSSC[C@@H](C(=O)N2CSC[C@H]2C(=O)N[C@@H](CC(C)C)C(=O)NCC(N)=O)NC(=O)[C@H](CC(N)=O)NC(=O)[C@H](CCC(N)=O)NC1=O,,,2039 U/mg,1538 U/mg,1.69 U/mg
CC[C@H](C)[C@@H]1NC(=O)[C@H](Cc2ccc(O)cc2)NC(=O)CCSSC[C@@H](C(=O)N2CCC[C@H]2C(=O)N[C@@H](CC(C)C)C(=O)NCC(N)=O)NC(=O)[C@H](CC(N)=O)NC(=O)[C@H](CCC(N)=O)NC1=O,,,975 U/mg,803 U/mg,1.44 U/mg
CC[C@H](C)[C@@H]1NC(=O)[C@H](Cc2ccc(O)cc2)NC(=O)[C@@H](N)CSSC[C@@H](C(=O)N2CCC[C@H]2C(=O)N[C@@H](CC(C)C)C(=O)NCC(N)=O)NC(=O)[C@H](CC(N)=O)NC(=O)[C@H](CCC(N)=O)NC1=O [OXYTOCIN],,,507 U/mg,546 U/mg,3.1 U/mg
